Data: PubChem BioAssay AID504499 (Broad Institute, 2011)
The source made the active and inactive calls.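 The calls were made as follows: active = compounds whose fitted half-maximal growth inhibition potency lies within ten times the top tested dose; inconclusive = flat inhibition of 30 to 70 percent, or poor fit; inactive = the rest.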

Legend:
[1] = single-agent antifungal activity without fluconazole – CaCi-2, no fluconazole, powder samples, set 9, counter-screen for antifungal drug resistance project, dose response (AID 504499); conditions: C. albicans CaCi-2 growth without fluconazole, Alamar Blue, 48 h; at 26 µM (top of the series)
Outline: (§1)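 system = C. albicans CaCi-2 | amount = inoculum at 0.00015 A600 | medium = RPMI synthetic defined growth medium without fluconazole | schedule = Yeast–compound growth 48 h, 37 °C, then Alamar Blue 2 h | benchmarks = geldanamycin positive control | signal = Alamar Blue fluorescence, 544/590 nm | evaluation = relative yeast growth derived from Alamar Blue fluorescence signal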

[2] = tested on: C. albicans CaCi-2 (fluconazole-resistant clinical isolate) growth without fluconazole, Alamar Blue, 48 h; assay: as above
Outline: as §1

SMILES	growth change, negative = inhibition [1]	AC50 [2] [µM]
O=C(Cn1c2ccc(F)cc2c2nc3n(c(=O)c21)CCS3)N1CC=CC1	2.91% (inactive)	–
O=C(Cn1c2ccccc2c2nc3n(c(=O)c21)CCS3)N1CCC(F)(F)C1	5.06% (inactive)	–
O=C(Cn1c2ccc(F)cc2c2nc3n(c(=O)c21)CCS3)N1CCC(F)(F)C1	-1.64% (inactive)	–
O=C(O)Cn1c2ccc(F)cc2c2nc3n(c(=O)c21)CCS3	-15.5% (inactive)	–
CC1(O)CN(C(=O)Cn2c3ccccc3c3nc4n(c(=O)c32)CCS4)C1	5.26% (inactive)	–
COC(=O)Cn1nc(-c2cscn2)c2ccccc21	-11.4% (inactive)	–
COC(=O)Cn1nc(-c2cccc(OC)c2)c2ccccc21	-28.4% (inactive)	–
CCc1nn(CC(=O)OC)c2ccccc12	-15.4% (inactive)	–
COC(=O)Cn1nc(-c2cccnc2)c2ccccc21	1.88% (inactive)	–
COC(=O)Cn1nc(C2CCCCC2)c2ccccc21	-13.2% (inactive)	–
CC1CCN(CCn2c3ccccc3c3nc4n(c(=O)c32)CCS4)CC1	2.22% (inactive)	–
c1ccc(-c2nn(Cc3nnco3)c3ccccc23)cc1	18.3% (inactive)	–
O=C(Cn1c2ccccc2c2nc3n(c(=O)c21)CCS3)N1CCC(F)(F)CC1	5.44% (inactive)	–
COC(=O)Cn1nc(-c2cccc(C)c2)c2ccccc21	-23.2% (inactive)	–
CN1CCN(C(=O)Cn2c3ccccc3c3nc4n(c(=O)c32)CCS4)CC1	2.02% (inactive)	–
COC(=O)n1nc(-c2ccccc2)c2ccccc21	-9.34% (inactive)	–
O=C(O)Cn1c2ccccc2c2nc3n(c(=O)c21)CCS3	31.2% (inactive)	–
COC(=O)Cn1nc(C2CC2)c2ccccc21	4% (inactive)	–
O=C(Cn1c2ccccc2c2nc3n(c(=O)c21)CCS3)N1CCCCC1	-17.6% (inactive)	–
O=C(Cn1c2ccccc2c2nc3n(c(=O)c21)CCS3)N1CC=CC1	6.32% (inactive)	–
COC(=O)Cn1nc(-c2ccccc2)c2cccnc21	-7.57% (inactive)	–
O=C(Cn1c2ccccc2c2nc3n(c(=O)c21)CCS3)N1CCCC1	-33.3% (inactive)	–
COC(=O)Cn1c2ccc(F)cc2c2nc3n(c(=O)c21)CCS3	–	19.4
O=C(Cn1c2ccc(F)cc2c2nc3n(c(=O)c21)CCS3)N1CCC(F)(F)CC1	-9.87% (inactive)	–
COC(=O)Cn1nc(-c2cccc(F)c2)c2ccccc21	-24.6% (inactive)	–
COC(=O)Cn1nc(-c2cnco2)c2ccccc21	22% (inactive)	–
COC(=O)Cn1nc(C(C)(C)C)c2ccccc21	6.09% (inactive)	–
